ChEMBL document CHEMBL1131145, “Halogenated chalcones with high-affinity binding to P-glycoprotein: potential modulators of multidrug resistance” (J Med Chem, 1998)

Assays:
[1] = The dissociation constant was measured as binding affinity to P-Glycoprotein C-terminal cytosolic domain using the grafit program.
Outline: (§1)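 Tryptophan fluorescence excited at 295 nm, emission scanned 310–380 nm and integrated after buffer Raman subtraction. Chalcone titrated in successive additions up to 20 µM. Quenching corrected for inner-filter effect using N-acetyltryptophanamide. KD and ΔFmax obtained by curve fitting.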

[2] = The maximal fluorescence quenching was determined using the Grafit program.; outline: as §1

SMILES | Kd [1] [nM] | maximal fluorescence quenching [2] [%]
O=C(/C=C/c1ccccc1)c1c(O)cc(O)cc1O [2',4',6-TRIHYDROXYCHALCONE] | – | 87.8
O=C(/C=C/c1ccc(O)cc1)c1c(O)cc(O)cc1O [4,2',4',6'-TETRAHYDROXYCHALCONE] | 4800 | 86.8
O=C(/C=C/c1ccc(Cl)cc1)c1c(O)cc(O)cc1O [4-CHLORO-2',4',6'-TRIHYDROXYCHALCONE] | 1300 | 80.1
O=C(/C=C/c1ccc(F)cc1)c1c(O)cc(O)cc1O [4-FLUORO-2',4',6'-TRIHYDROXYCHALCONE] | 3600 | 88.1
COc1ccc(/C=C/C(=O)c2c(O)cc(O)cc2O)cc1 [4-METHOXYL-2',4',6'-TRIHYDROXYCHALCONE] | 2300 | 85.5

Results, then the compound that gave them:

Kd [1] [nM] | maximal fluorescence quenching [2] [%] | SMILES
250 | 86.6 | O=C(/C=C/c1ccc(I)cc1)c1c(O)cc(O)cc1O
570 | 88.7 | O=C(/C=C/c1ccc(Br)cc1)c1c(O)cc(O)cc1O [4-BROMO-2',4',6'-TRIHYDROXYCHALCONE]
